Measurements reported in ChEMBL document CHEMBL1649328, “Assessment of pandemic and seasonal influenza A (H1N1) virus susceptibility to neuraminidase inhibitors in three enzyme activity inhibition assays” (Antimicrob Agents Chemother, 2010).

What was measured:
Influenza A virus [1] = test: Antiviral activity against influenza A (A/Osaka/180/2009 (H1N1)) virus harboring neuraminidase H275Y mutant after 30 mins by NA-star substrate based chemiluminescent assay; format: functional, organism-based
Outline: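 Titrated virus in NA-Star buffer (26 mM MES, 4 mM CaCl2, pH 6.0) was preincubated with ten half-log inhibitor dilutions (0.03–1,000 nM final) for 30 min at 37°C, then with substrate for 30 min at room temperature. Accelerator solution was added and luminescence read for 0.1 s. IC50 came from a Vmax·[1−x/(K+x)] fit, mean of ≥3 experiments.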

Influenza A virus [2] = test: Antiviral activity against influenza A (A/North Carolina/01/2009 (H1N1)) virus harboring neuraminidase H275Y mutant after 16 to 18 hrs by fetuin substrate based colorimetric assay; format: functional, organism-based
Outline: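 Colorimetric NA inhibition with fetuin substrate. Virus was diluted in NA-Star buffer (26 mM MES, 4 mM CaCl2, pH 6.0) to give OD549 of 0.4–0.8 after 18 h. It was preincubated with ten half-log inhibitor dilutions (0.03–1,000 nM final) for 1 h at 37°C, then with fetuin (5.5 mg/ml final) for 16–18 h at 37°C. Released sialic acid was read at 549 nm after periodate/TBA reaction and butanol extraction. IC50 came from a Vmax·[1−x/(K+x)] fit, mean of ≥2 experiments.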

Influenza A virus [3] = test: Ratio of IC50 for influenza A (A/North Carolina/02/2009 (H1N1)) virus harboring neuraminidase H275Y mutant to IC50 for influenza A (A/Washington/10/2008 (H1N1)) virus expressing wild type enzyme expressing wild type enzyme by NA-star substrate based chemiluminescent assay; format: functional
Influenza A virus [4] = test: Ratio of IC50 for influenza A (A/Washington/29/2009 (H1N1)) virus harboring neuraminidase H275Y mutant to IC50 for influenza A (A/Washington/29/2009 (H1N1)) virus expressing wild type enzyme by NA-star substrate based chemiluminescent assay; format: functional
Outline: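 Chemiluminescent NA inhibition in MES 26 mM/CaCl2 4 mM buffer, pH 6.0. […] Luminescence read for 0.1 s. IC50 from the fit y = Vmax·{1 − [x/(K + x)]}, mean of ≥3 experiments. Ratio is the H275Y variant IC50 over the pandemic wild-type reference IC50.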

Influenza A virus [5] = test: Ratio of IC50 for influenza A (A/Singapore/91/2009 (H1N1))virus harboring neuraminidase H275Y mutant to IC50 for influenza A (A/Washington/29/2009 (H1N1)) virus expressing wild type enzyme by MUNANA substrate based fluorometric assay; format: functional
Outline: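 Fluorometric NA inhibition in MES/CaCl2 buffer, pH 6.0. Virus preincubated 30 min at 37°C with ten half-log inhibitor dilutions (0.03–1,000 nM final), then MUNANA (100 μM final) added for 30 min at 37°C. Stopped with 0.1 M glycine in 25% ethanol, pH 10.7. Read at ex 365/em 450 nm. IC50 curve-fitted, mean of ≥3 experiments. Ratio is variant IC50 over wild-type reference IC50.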

Influenza A virus [6] = test: Ratio of IC50 for influenza A (A/North Carolina/01/2009 (H1N1)) virus harboring neuraminidase H275Y mutant to IC50 for influenza A (A/Washington/29/2009 (H1N1)) virus expressing wild type enzyme by MUNANA substrate based fluorometric assay; format: functional
Influenza A virus [7] = test: Ratio of IC50 for influenza A (A/Osaka/180/2009 (H1N1)) virus harboring neuraminidase H275Y mutant to IC50 for influenza A (A/Washington/29/2009 (H1N1)) virus expressing wild type enzyme by MUNANA substrate based fluorometric assay; format: functional
Influenza A virus [8] = test: Ratio of IC50 for influenza A (A/North Carolina/02/2009 (H1N1)) virus harboring neuraminidase H275Y mutant to IC50 for influenza A (A/Washington/10/2008 (H1N1)) virus expressing wild type enzyme by fetuin substrate based colorimetric assay; format: functional
Influenza A virus [9] = test: Ratio of IC50 for influenza A (A/Singapore/91/2009 (H1N1)) virus harboring neuraminidase H275Y mutant to IC50 for influenza A (A/Washington/29/2009 (H1N1)) virus expressing wild type enzyme by fetuin substrate based colorimetric assay; format: functional
Outline: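 Colorimetric NA inhibition using a virus dilution that gave 0.4–0.8 OD549. Virus preincubated 1 h at 37°C with half-log inhibitor dilutions (0.03–1,000 nM final) in MES/CaCl2 pH 6.0 buffer. Fetuin (5.5 mg/ml final) then added for 18 h at 37°C. Released sialic acid detected by periodate oxidation and thiobarbituric acid, butanol extraction, read at 549 nm. IC50 curve-fitted, ≥2 experiments. Ratio is variant IC50 over wild-type reference IC50.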

Compound	IC50 (Influenza A virus [1])	IC50 (Influenza A virus [2])	Ratio IC50 (Influenza A virus [3])	Ratio IC50 (Influenza A virus [4])	Ratio IC50 (Influenza A virus [5])	Ratio IC50 (Influenza A virus [6])	Ratio IC50 (Influenza A virus [7])	Ratio IC50 (Influenza A virus [8])	Ratio IC50 (Influenza A virus [9])
C/C=C\[C@@H]1C[C@H](C(=O)O)N[C@H]1[C@@H](NC(C)=O)[C@](C)(CCC)OC	0.91 nM	2.32 nM	1	5	1	4	5	1	1
CCC(CC)[C@H](NC(C)=O)[C@@H]1[C@H](O)[C@@H](C(=O)O)C[C@H]1NC(=N)N [PERAMIVIR ANHYDROUS]	13.1 nM	105 nM	1	89	1	831	488	1	1
